From ChEMBL document CHEMBL3769319, “Antischistosomal activity of N,N'-arylurea analogs against Schistosoma japonicum” (Bioorg Med Chem Lett, 2016)
Active and inactive are the calls of the source. The calls are words filed in the database; no cut-off is given here.

How the values were obtained:
[1] = system: Schistosoma japonicum; experiment: Antischistosomal activity against juvenile stage of Schistosoma japonicum at 32 uM after 72 hrs by microscopy
[2] = system: Schistosoma japonicum; experiment: Antischistosomal activity against adult stage of Schistosoma japonicum infected in ICR mouse assessed as reduction of parasite burden at 400 mg/kg, po administered as single dose measured after 14 days; type: functional; parameters: scale not given: the % may be the effect or the level left
Method in brief: (§1)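 Mice with adult S. japonicum infection got one oral dose (200 or 400 mg/kg) as an ultrasound-aided corn oil suspension; one group got an HP-β-CD complex solution instead. Untreated infected mice served as controls, 5–6 per group. Worm counts (mean, SD) gave percent worm burden reduction against control.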

[3] = system: Schistosoma japonicum; experiment: Antischistosomal activity against juvenile stage of Schistosoma japonicum infected in ICR mouse assessed as reduction of parasite burden at 400 mg/kg, po administered as single dose measured after 14 days; type: functional; parameters: scale not given: the % may be the effect or the level left
[4] = system: Schistosoma japonicum; experiment: Antischistosomal activity against juvenile stage of Schistosoma japonicum after 72 hrs by microscopy; type: functional, organism-based
Method in brief: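 Juvenile S. japonicum were screened at 32 µM for 72 h. Compounds that killed worms were then tested three times in 2-fold serial dilutions from 32 to 2 µM, each incubated 72 h, and IC50 was calculated.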

[5] = system: Schistosoma japonicum; experiment: Antischistosomal activity against adult stage of Schistosoma japonicum after 72 hrs by microscopy; type: functional, organism-based
[6] = system: Schistosoma mansoni; experiment: Antischistosomal activity against Schistosoma mansoni infected in mouse assessed as reduction of parasite burden at 400 mg/kg, po administered as single dose; type: functional; parameters: scale not given: the % may be the effect or the level left
[7] = system: Schistosoma japonicum; experiment: Antischistosomal activity against adult stage of Schistosoma japonicum infected in ICR mouse assessed as reduction of parasite burden at 200 mg/kg, po administered as single dose measured after 14 days; type: functional; parameters: scale not given: the % may be the effect or the level left
Method in brief: as §1

[8] = system: Schistosoma japonicum; experiment: Antischistosomal activity against juvenile stage of Schistosoma japonicum infected in ICR mouse assessed as reduction of parasite burden at 200 mg/kg, po administered as single dose measured after 14 days; type: functional; parameters: scale not given: the % may be the effect or the level left

Structure (SMILES): O=C(Nc1ccccn1)Nc1ccccn1
- Activity [1]: inactive

Structure (SMILES): Cc1ccc(NC(=O)Nc2ccc(Cl)c(Cl)c2)cc1
- Activity [1]: inactive

Structure (SMILES): CCCCNC(=O)Nc1ccc(Cl)c(Cl)c1
- Activity [1]: inactive

Structure (SMILES): O=C(Nc1ccc(Cl)c(Cl)c1)Nc1ccccc1F
- Activity [1]: inactive

Structure (SMILES): Clc1nc(Nc2ccc(Cl)c(Cl)c2)nc(Nc2ccc(Cl)c(Cl)c2)n1
- Activity [1]: inactive

Structure (SMILES): O=C1N(c2ccc(Cl)c(Cl)c2)C(O)C(O)N1c1ccc(Cl)c(C(F)(F)F)c1 (stereo not drawn)
- Activity [1]: inactive

Structure (SMILES): COc1ccc(NC(=O)Nc2ccc(Cl)c(Cl)c2)cc1
- Activity [1]: inactive

Structure (SMILES): O=C1N(c2ccc(Cl)c(Cl)c2)CCN1c1ccc(Cl)c(C(F)(F)F)c1
- Activity [1]: inactive

Structure (SMILES): N#Cc1cc(NC(=O)Nc2ccc(Cl)c(Cl)c2)ccc1F
- Activity [2]: 11.4%
- Activity [3]: 14.6%
- IC50 [4]: 4.3 µM
- IC50 [5]: 2.2 µM

Structure (SMILES): O=C(Nc1ccc(F)c(F)c1)Nc1ccc(F)c(F)c1
- Activity [2]: 2.3%
- Activity [3]: 6.4%
- IC50 [4]: 7 µM
- IC50 [5]: 5.1 µM

Structure (SMILES): O=C(Nc1cnc(Cl)c(Cl)c1)Nc1cnc(Cl)c(Cl)c1
- Activity [1]: inactive

Structure (SMILES): O=C(Nc1cccnc1)Nc1ccc(Cl)c(Cl)c1
- Activity [1]: inactive

Structure (SMILES): O=C(Nc1ccc(Cl)c(Cl)c1)Nc1ccc(Cl)c(Cl)c1
- Activity [2]: 9.3%
- Activity [3]: 32.2%
- Activity [6]: 52.5%
- IC50 [4]: 4.4 µM
- IC50 [5]: 2.2 µM

Structure (SMILES): COc1ccccc1NC(=O)Nc1ccc(Cl)c(Cl)c1
- Activity [1]: inactive

Structure (SMILES): O=C(Nc1cccnc1)Nc1cccnc1
- Activity [1]: inactive

Structure (SMILES): O=C(Nc1ccc(Cl)c(C(F)(F)F)c1)Nc1ccc(Cl)c(C(F)(F)F)c1
- Activity [7]: 32.6%
- IC50 [4]: 2.8 µM
- IC50 [5]: 2.2 µM
- Activity [8]: 33.4%

Structure (SMILES): O=C(Nc1ccccc1S(=O)(=O)N1CCOCC1)Nc1ccccc1S(=O)(=O)N1CCOCC1
- IC50 [4]: 22.6 µM

Structure (SMILES): O=C(Nc1ccc(Cl)c(Cl)c1)Nc1cnc(Cl)c(Cl)c1
- IC50 [4]: 11.3 µM

Structure (SMILES): O=C(Nc1ccc(Cl)c(Cl)c1)NC12CC3CC(CC(C3)C1)C2
- Activity [1]: inactive

Structure (SMILES): C[C@H]1[C@H](OC(=O)CCC(=O)O)O[C@@H]2O[C@@]3(C)CC[C@H]4[C@H](C)CC[C@@H]1[C@@]24OO3 [ARTESUNATE]
- Activity [3]: 72.4%

Structure (SMILES): O=C(Nc1cccc(Cl)c1)Nc1ccc(Cl)c(Cl)c1
- IC50 [4]: 10.1 µM

Structure (SMILES): O=C(Nc1ccc(Cl)c(Cl)c1)Nc1cccc2ccccc12
- IC50 [4]: 12.8 µM

Structure (SMILES): O=C(Nc1ccc(Cl)c(Cl)c1)NN1CCN(c2ccccc2)CC1
- Activity [1]: inactive

Structure (SMILES): O=C(Nc1ccc(N2CCOCC2)c(C(F)(F)F)c1)Nc1ccc(N2CCOCC2)c(C(F)(F)F)c1
- IC50 [4]: 22.6 µM

Structure (SMILES): O=C(Nc1ccc(Cl)c(Cl)c1)NC1CCCCC1
- Activity [1]: inactive

Structure (SMILES): O=C1C(=O)N(c2ccc(Cl)c(C(F)(F)F)c2)C(=O)N1c1ccc(Cl)c(Cl)c1
- Activity [1]: inactive

Structure (SMILES): O=S(=O)(Nc1ccc(Cl)c(Cl)c1)Nc1ccc(Cl)c(Cl)c1
- Activity [1]: Active
- IC50 [4]: 22.6 µM

Structure (SMILES): Nc1ccc(NC(=O)Nc2ccc(Cl)c(Cl)c2)cc1
- Activity [1]: inactive

Structure (SMILES): O=C(Nc1ccc(F)c(F)c1)Nc1ccc(Cl)c(Cl)c1
- Activity [2]: 0%
- Activity [3]: 27.8%
- IC50 [4]: 4.7 µM
- IC50 [5]: 2.2 µM

Structure (SMILES): O=C(Nc1ccc(Cl)c(Cl)c1)Nc1cccc2cnccc12
- IC50 [4]: 22.6 µM

Structure (SMILES): Clc1ccc(Nc2nc(Nc3ccc(Cl)c(Cl)c3)nc(N3CCOCC3)n2)cc1Cl
- Activity [1]: Active
- IC50 [4]: 19 µM

Structure (SMILES): O=C(Nc1ccc(Cl)c(Cl)c1)Nc1ccc(N2CCOCC2)c(C(F)(F)F)c1
- Activity [2]: 3.4%
- Activity [3]: 18.8%
- IC50 [4]: 9.6 µM
- IC50 [5]: 8.4 µM

Structure (SMILES): Cc1ccc(NC(=O)Nc2ccc(Cl)c(Cl)c2)cc1Cl
- IC50 [4]: 12.7 µM

Structure (SMILES): O=C(Nc1ccc(Cl)c(Cl)c1)C(=O)Nc1ccc(Cl)c(Cl)c1
- Activity [1]: inactive

Structure (SMILES): Clc1ccc(Nc2cc(Nc3ccc(Cl)c(Cl)c3)ncn2)cc1Cl
- Activity [1]: inactive

Structure (SMILES): S=C(Nc1ccc(Cl)c(Cl)c1)Nc1ccc(Cl)c(Cl)c1
- Activity [1]: inactive

Structure (SMILES): COc1cccc(NC(=O)Nc2ccc(Cl)c(Cl)c2)c1
- Activity [1]: inactive

Structure (SMILES): O=C(C1CCCCC1)N1CC(=O)N2CCc3ccccc3C2C1 (stereo not drawn) [PRAZIQUANTEL]
- Activity [2]: 90.7%

Structure (SMILES): O=C(Nc1ccc(Cl)c(Cl)c1)Nc1ccc(Cl)c(C(F)(F)F)c1
- Activity [7]: 26.6%
- IC50 [4]: 2.5 µM
- IC50 [5]: 1.5 µM
- Activity [8]: 11.6%
